# Results from different studies.
# Compare with care: the assays were run in different laboratories.
# Matrix: Caco-2
SMILES,concentration,time,pH,efflux ratio
Nc1nc2c(ncn2COCCO)c(=O)[nH]1,10 µM,2 h,pH 7.4,9.42
CNC(=C[N+](=O)[O-])NCCSCc1ccc(CN(C)C)o1,,,,5
C[C@H]1O[C@@H](O[C@H]2[C@@H](O)C[C@H](O[C@H]3[C@@H](O)C[C@H](O[C@H]4CC[C@@]5(C)[C@H](CC[C@@H]6[C@@H]5C[C@@H](O)[C@]5(C)[C@@H](C7=CC(=O)OC7)CC[C@]65O)C4)O[C@@H]3C)O[C@@H]2C)C[C@H](O)[C@@H]1O,10 µM,2 h,pH 7.4,87.9
CCOC(=O)[C@@]12C[C@@H]1[C@@H](n1ccc3c(NC)nc(C#Cc4ccc(Cl)s4)nc31)[C@H](O)[C@@H]2O,10 µM,2 h,pH 7.4,15.6
C[C@H]1O[C@@H](O[C@H]2[C@@H](O)C[C@H](O[C@H]3[C@@H](O)C[C@H](O[C@H]4CC[C@@]5(C)[C@H](CC[C@@H]6[C@@H]5C[C@@H](O)[C@]5(C)[C@@H](C7=CC(=O)OC7)CC[C@]65O)C4)O[C@@H]3C)O[C@@H]2C)C[C@H](O)[C@@H]1O,,,,643
CC(C)NCC(O)COc1cccc2ccccc12 (stereo not drawn),5 µM,1 h,,0.8
Cn1c(=O)c2c(nc(S)n2C)n(C)c1=O,10 µM,2 h,,3.3
CO[C@@H](C[C@H]1C(C)=CC[C@@H]2[C@]3(C)C[C@H](O[C@@H]4O[C@@H](C)[C@H](OC(=O)c5cccc(O)c5)[C@@H](O[C@@H]5O[C@H](CO)[C@@H](O)[C@H](O)[C@H]5NC(C)=O)[C@H]4O)[C@@H](O)C(C)(C)[C@H]3CC[C@]21C)[C@H](N)C(=O)O.O=C(O)C(F)(F)F,5 µM,1 h,,4.6
CC(C)NCC(O)COc1cccc2ccccc12 (stereo not drawn),10 µM,2 h,pH 7.4,0.47
